Measurements: ChEMBL document CHEMBL3774373, “Activity and Predicted Nephrotoxicity of Synthetic Antibiotics Based on Polymyxin B” (J Med Chem, 2016)
≈ marks a conversion by molar mass, not a printed value. Numbered stars: 1 amine (or outer) side, 2 acyl side, 3 side chain; on linkers, the order of the positions; unused ones are H or OH. Bridge positions count the residues as written; N and C are the ends. Square brackets hold non-standard residues; d marks the D form. Peptide text beside a SMILES is read from it. * marks the point of attachment. X1 = c1ccc(-c2ccc(N*)cc2)cc1; NH(2-ClPh) = Clc1ccccc1N*; Octanoyl = CCCCCCCC(=O)*; Dab = NCC[C@H](N)C(=O)O; CO = O=C([*:1])[*:2]

How the values were obtained:
[1] = Cytotoxicity against HK2 cells assessed as LDH release by Western blot analysis; type: cell-based, HK-2; conditions: human
HepG2 = assay: (§1) Cytotoxicity against human HepG2 cells after 24 hrs by resazurin assay; type: cell-based; conditions: hepg2, 24 h
[2] = Cytotoxicity against HK2 cells assessed as GGT release by Western blot analysis; type: cell-based, HK-2; conditions: human
HEK293 = assay: (§2) Cytotoxicity against HEK293 cells after 24 hrs by resazurin assay; type: cell-based; conditions: human, hek293, 24 h
Klebsiella pneumoniae [3] = assay: Antibacterial activity against multidrug resistant Klebsiella pneumoniae ATCC 700603 after 18 hrs by 2 fold serial dilution method; type: functional; conditions: Klebsiella pneumoniae, 700603, 18 h
How it was run: (§3)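 Overnight cultures at 37 °C in nutrient or Mueller Hinton broth with shaking were diluted 50-fold in MHB and grown 1.5–3 h to mid-log phase. The inoculum was 5×10^5 CFU/mL in MHB. Compounds were 2-fold serially diluted, final 32 to 0.015 μg/mL. After 18 h at 37 °C, the MIC was read visually as the lowest concentration with no visible growth.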

Acinetobacter baumannii [4] = assay: Antibacterial activity against Acinetobacter baumannii ATCC 19606 after 18 hrs by 2 fold serial dilution method; type: functional; conditions: ATCC 19606, 18 h
How it was run: (§4)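 Overnight cultures in nutrient or Mueller Hinton broth at 37 °C with shaking, diluted 50-fold into fresh MHB and grown 1.5–3 h to mid-log. Inoculum 5×10^5 CFU/mL in 2-fold serial dilutions, final range 32 to 0.015 μg/mL. MIC read visually after 18 h at 37 °C as the lowest concentration with no visible growth.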

Escherichia coli [5] = assay: Antibacterial activity against Escherichia coli ATCC 25922 after 18 hrs by 2 fold serial dilution method; type: functional; conditions: ATCC 25922, 18 h; how it was run: as §4
Pseudomonas aeruginosa [6] = assay: Antibacterial activity against clinical isolate polymyxin resistant Pseudomonas aeruginosa PA9704 after 18 hrs by 2 fold serial dilution method; type: functional; conditions: PA9704, 18 h
How it was run: (§5)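 Polymyxin-resistant clinical isolates were grown overnight at 37 °C in NB or MHB with shaking, diluted 50-fold in MHB and grown 1.5–3 h to mid-log phase. The inoculum was 5×10^5 CFU/mL. Compounds were 2-fold broth serial dilutions, final 32 to 0.015 μg/mL; the polymyxin controls ran 128–0.06 μg/mL. The MIC was the lowest concentration with no visible growth after 18 h at 37 °C.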

[7] = as §1; type: cell-based; conditions: HepG2 cells
Klebsiella pneumoniae [8] = assay: Antibacterial activity against clinical isolate carbapenem and polymyxin resistant Klebsiella pneumoniae 138-16357-20362 after 18 hrs by 2 fold serial dilution method; type: functional; conditions: 138-16357-20362, 18 h; how it was run: as §5
Pseudomonas aeruginosa [9] = assay: Antibacterial activity against Pseudomonas aeruginosa ATCC 27853 after 18 hrs by 2 fold serial dilution method; type: functional; conditions: ATCC 27853, 18 h; how it was run: as §4
Klebsiella pneumoniae [10] = assay: Antibacterial activity against Klebsiella pneumoniae ATCC 13883 after 18 hrs by 2 fold serial dilution method; type: functional; conditions: ATCC 13883, 18 h; how it was run: as §4
Staphylococcus aureus [11] = assay: microbe, parasite or virus in culture; conditions: ATCC 25923, 18 h
Escherichia coli [12] = assay: Antibacterial activity against Escherichia coli ATCC 26 after 18 hrs by 2 fold serial dilution method; type: functional; conditions: ATCC 26, 18 h; how it was run: as §3
Klebsiella pneumoniae [13] = assay: Antibacterial activity against clinical isolate carbapenem and polymyxin resistant Klebsiella pneumoniae Koprana 100650661:1 after 18 hrs by 2 fold serial dilution method; type: functional; conditions: Koprana 100650661:1, 18 h; how it was run: as §5
Klebsiella pneumoniae [14] = assay: Antibacterial activity against Klebsiella pneumoniae ATCC BAA-2146 expressing NDM-1 after 18 hrs by 2 fold serial dilution method; type: functional; conditions: ATCC BAA-2146, 18 h; how it was run: as §3
Acinetobacter baumannii [15] = assay: Antibacterial activity against clinical isolate carbapenem and polymyxin resistant Acinetobacter baumannii Ptyela 100734512:2 after 18 hrs by 2 fold serial dilution method; type: functional; conditions: Ptyela 100734512:2, 18 h; how it was run: as §5
Pseudomonas aeruginosa [16] = assay: Antibacterial activity against clinical isolate polymyxin resistant Pseudomonas aeruginosa FADDI-PA070 after 18 hrs by 2 fold serial dilution method; type: functional; conditions: FADDI-PA070, 18 h; how it was run: as §5
[17] = as §2; type: cell-based; conditions: human, HEK293 cells
Klebsiella pneumoniae [18] = assay: Antibacterial activity against Klebsiella pneumoniae after 16 to 20 hrs by 2 fold broth microdilution method; type: functional
Escherichia coli [19] = assay: Antibacterial activity against Escherichia coli after 16 to 20 hrs by 2 fold broth microdilution method; type: functional
Acinetobacter baumannii [20] = assay: Antibacterial activity against Acinetobacter baumannii after 16 to 20 hrs by 2 fold broth microdilution method; type: functional
Pseudomonas aeruginosa [21] = assay: Antibacterial activity against Pseudomonas aeruginosa after 16 to 20 hrs by 2 fold broth microdilution method; type: functional
Staphylococcus aureus [22] = assay: Antibacterial activity against Staphylococcus aureus; type: functional
Escherichia coli [23] = assay: Antibacterial activity against Escherichia coli; type: functional
Pseudomonas aeruginosa [24] = assay: Antibacterial activity against Pseudomonas aeruginosa; type: functional
Pseudomonas aeruginosa [25] = assay: Antibacterial activity against Pseudomonas aeruginosa after 24 hrs by macrobroth dilution method; type: functional
Escherichia coli [26] = assay: Antibacterial activity against Escherichia coli after 24 hrs by macrobroth dilution method; type: functional
Staphylococcus aureus [27] = assay: Antibacterial activity against Staphylococcus aureus after 24 hrs by macrobroth dilution method; type: functional
[28] = primary human renal proximal tubule epithelial cells, read-out: CC50

Compound	MIC (Klebsiella pneumoniae [3])	MIC (Acinetobacter baumannii [4])	MIC (Escherichia coli [5])	MIC (Pseudomonas aeruginosa [6])	CC50 at 24 h [7]	MIC (Klebsiella pneumoniae [8])	MIC (Pseudomonas aeruginosa [9])	MIC (Klebsiella pneumoniae [10])	MIC (Staphylococcus aureus [11])	MIC (Klebsiella pneumoniae [13])	MIC (Klebsiella pneumoniae [14])	MIC (Acinetobacter baumannii [15])	MIC (Pseudomonas aeruginosa [16])	other results
GENTAMICIN														CC50 ([1]; hk-2): 33 µg/mL; CC50 (HepG2): > 300 µM; CC50 ([2]; hk-2): 33 µg/mL; CC50 (HEK293): > 300 µM
CC(C)C[C@@H]1NC(=O)[C@@H](Cc2ccccc2)NC(=O)[C@H](CCN)NC(=O)[C@@H](NC(=O)[C@H](CCN)NC(=O)[C@@H](NC(=O)[C@H](CCN)NC(=O)Nc2ccc(-c3ccccc3)cc2)[C@@H](C)O)CCNC(=O)[C@H]([C@@H](C)O)NC(=O)[C@H](CCN)NC(=O)[C@H](CCN)NC1=O ({X1-CO}-[Dab]T[Dab][Dab][Dab][dF]L[Dab][Dab]T; lactam 4-C)	2 µg/mL (≈ 1.59 µM)	1 µg/mL (≈ 0.795 µM)	2 µg/mL (≈ 1.59 µM)	8 µg/mL (≈ 6.36 µM)	316 µM	> 32 µg/mL	1 µg/mL (≈ 0.795 µM)	2 µg/mL (≈ 1.59 µM)	32 µg/mL (≈ 25.4 µM)	16 µg/mL (≈ 12.7 µM)	1 µg/mL (≈ 0.795 µM)	16 µg/mL (≈ 12.7 µM)	16 µg/mL (≈ 12.7 µM)	CC50 [1, 28]: > 128 µg/mL; MIC (Escherichia coli [12]): 2.5 µg/mL (≈ 1.99 µM); CC50 [2, 28]: > 128 µg/mL; CC50 at 24 h [17]: > 300 µM
CC(C)C[C@@H]1NC(=O)[C@@H](Cc2ccccc2)NC(=O)[C@H](CCN)NC(=O)[C@@H](NC(=O)[C@H](CCN)NC(=O)[C@@H](NC(=O)[C@H](CCN)NC(=O)Nc2ccccc2Cl)[C@@H](C)O)CCNC(=O)[C@H]([C@@H](C)O)NC(=O)[C@H](CCN)NC(=O)[C@H](CCN)NC1=O ({NH(2-ClPh)-CO}-[Dab]T[Dab][Dab][Dab][dF]L[Dab][Dab]T; lactam 4-C)	2 µg/mL (≈ 1.64 µM)	1 µg/mL (≈ 0.822 µM)	1 µg/mL (≈ 0.822 µM)	> 32 µg/mL	> 300 µM	> 32 µg/mL	0.5 µg/mL (≈ 0.411 µM)	2 µg/mL (≈ 1.64 µM)	> 32 µg/mL	> 32 µg/mL	4 µg/mL (≈ 3.29 µM)	> 32 µg/mL	> 32 µg/mL	MIC90 (Klebsiella pneumoniae [18]): 4 µg/mL (≈ 3.29 µM); MIC90 (Escherichia coli [19]): 2 µg/mL (≈ 1.64 µM); MIC90 (Acinetobacter baumannii [20]): 4 µg/mL (≈ 3.29 µM); MIC90 (Pseudomonas aeruginosa [21]): 2 µg/mL (≈ 1.64 µM)
CCCCCCCC(=O)N[C@H](C(=O)N[C@@H](CCN)C(=O)N[C@H]1CCNC(=O)[C@H]([C@@H](C)O)NC(=O)[C@H](CCN)NC(=O)[C@H](CCN)NC(=O)[C@H](CC(C)C)NC(=O)[C@@H](Cc2ccccc2)NC(=O)[C@H](CCN)NC1=O)[C@@H](C)O [Octanoyl Polymixin B nonapeptide] (Octanoyl-T[Dab][Dab][Dab][dF]L[Dab][Dab]T; lactam 3-C)	2 µg/mL (≈ 1.84 µM)	2 µg/mL (≈ 1.84 µM)	1 µg/mL (≈ 0.918 µM)	> 32 µg/mL	> 300 µM	> 32 µg/mL	0.5 µg/mL (≈ 0.459 µM)	1 µg/mL (≈ 0.918 µM)	> 32 µg/mL	> 32 µg/mL	2 µg/mL (≈ 1.84 µM)	> 32 µg/mL	> 32 µg/mL	MIC (Staphylococcus aureus [22]): > 16 µg/mL; MIC (Escherichia coli [23]): 0.03 µg/mL (≈ 0.0275 µM); MIC (Pseudomonas aeruginosa [24]): 4 µg/mL (≈ 3.67 µM)
CCCCCCCC(=O)N[C@@H](CCN)C(=O)N[C@H](C(=O)N[C@@H](CCN)C(=O)N[C@H]1CCNC(=O)[C@H]([C@@H](C)O)NC(=O)[C@H](CCNC(=O)[C@@H](N)CCCNC(=N)N)NC(=O)[C@H](CCN)NC(=O)[C@H](CC(C)C)NC(=O)[C@@H](Cc2ccccc2)NC(=O)[C@H](CCN)NC1=O)[C@@H](C)O (Octanoyl-[Dab]T[Dab][Dab][Dab][dF]L[Dab][Dab](Arg)T; lactam 4-C)	8 µg/mL (≈ 5.95 µM)	16 µg/mL (≈ 11.9 µM)	32 µg/mL (≈ 23.8 µM)	> 32 µg/mL	> 300 µM	> 32 µg/mL	32 µg/mL (≈ 23.8 µM)	32 µg/mL (≈ 23.8 µM)	> 32 µg/mL	> 32 µg/mL	8 µg/mL (≈ 5.95 µM)	> 32 µg/mL	> 32 µg/mL	MIC (Pseudomonas aeruginosa [25]): 0.03 µg/mL (≈ 0.0223 µM); MIC (Escherichia coli [26]): 0.16 µg/mL (≈ 0.119 µM); MIC (Staphylococcus aureus [27]): 2 µg/mL (≈ 1.49 µM)
